Data as given in ChEMBL document CHEMBL4837197, “A novel Hsp70 inhibitor specifically targeting the cancer-related Hsp70-Bim protein-protein interaction” (Eur J Med Chem, 2021).
pEC50, pIC50, pKd: −log10 of the molar value. The source made the active and inactive calls. The calls are words filed in the database; no cut-off is given here.

What was measured:
[1] = Inhibition of FAM-Bim peptide binding to human Hsp70 NBD (1 to 383) measured after 30 mins by fluorescence polarization assay
Outline: (§1)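 Fluorescence polarization competition. Serial dilutions of compound added to protein–probe mixture in buffer containing 0.02% sodium azide, incubated 30 min, then polarization read. Control values subtracted. IC50 from the competitive inhibition curve of polarization versus compound concentration.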

[2] = biological target: Apoptosis regulator Bcl-2 (Homo sapiens, UniProt P10415); assay: Inhibition of FAM-Bim peptide binding to human Bcl-2 (2 to 206) measured after 30 mins by fluorescence polarization assay; outline: as §1
KCL-22 [3] = assay: Inhibition of Hsp70/Bim protein protein interaction in human KCL-22 cells assessed as decrease in Akt expression at 3 uM by Western blot analysis; assay type: cell-based
Outline: (§2)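 BV173 and KCL22 cells treated at 3 µM, with DMSO as vehicle. Lysed in RIPA with protease/phosphatase inhibitor for 30 min on ice and protein measured by BCA. 150–250 µg resolved by SDS-PAGE and blotted for AKT, pAKT, Raf-1 and pRaf-1, with β-actin loading control.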

KCL-22 [4] = assay: Induction of apoptosis in human KCL-22 cells by AnnexinV-FITC/PI staining based flow cytometric analysis; assay type: functional, cell-based
Outline: (§3)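 Cells treated with inhibitor for 48 h (DMSO stocks diluted in medium), washed in PBS with 1% bovine calf serum, stained with FITC–Annexin V (1:40) for 10 min in the dark at room temperature, and analysed by flow cytometry. EC50 is the concentration giving 50% apoptosis. Culture conditions: BV173 and KCL22 in RPMI 1640, HEK293 in DMEM, BaF3 in RPMI 1640 with 10 ng/ml mouse IL-3, all with 10% FBS at 37 °C, 5% CO2.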

BV-173 [5] = assay: Induction of apoptosis in human BV-173 cells transfected with Hsp70 shRNA at 3 uM by AnnexinV staining method; assay type: functional, cell-based
Outline: (§4)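 Stable clones of BV173 carrying non-silencing, Hsp70 or Bim shRNA, treated at 3 µM for 48 h. Apoptosis scored by Annexin V-FITC staining and flow cytometry. n = 3 independent samples, mean ± s.e.m.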

BaF3 = assay: Induction of apoptosis in mouse BaF3 cells by AnnexinV-FITC/PI staining based flow cytometric analysis; assay type: cell-based; outline: as §3
BV-173 [6] = assay: Inhibition of Hsp70/Bim protein protein interaction in human BV-173 cells assessed as decrease in Akt phosphorylation at 3 uM by Western blot analysis; assay type: cell-based; outline: as §2
[7] = Binding affinity to human Hsp70 NBD (1 to 383) assessed as dissociation constant measured by isothermal titration calorimetry assay
Outline: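 ITC: binding isotherms integrated to give enthalpy change against ligand molar ratio, fitted with a one-set-of-sites model. Kd taken from the slope of the central linear part of the fractional saturation curve. Three independent experiments.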

BV-173 [8] = assay: Inhibition of Hsp70/Bim protein protein interaction in human BV-173 cell lysate at 1 to 5 uM by co-IP/Western blot analysis; assay type: subcellular; details: dose 1-5 µM
Outline: (§5)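 BV173 cells treated at 0, 1, 3 and 5 µM. Immunoprecipitated with sepharose beads for 2 h at 4 °C. Hsp70, Bim and Bag3 probed by Western blot with β-actin as loading control.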

BV-173 [9] = assay: Inhibition of Hsp70/Bim protein protein interaction in human BV-173 cells assessed as decrease in Raf-1 phosphorylation at 3 uM by Western blot analysis; assay type: cell-based; outline: as §2
KCL-22 [10] = assay: Inhibition of Hsp70/Bim protein protein interaction in human KCL-22 cells assessed as decrease in Raf-1 expression at 3 uM by Western blot analysis; assay type: cell-based; outline: as §2
BV-173 [11] = assay: Competitive binding affinity to HSP70 in human BV-173 cell lysate by pull-down/Western blot analysis; assay type: subcellular
Outline: (§6)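 BV173 cell lysate incubated with biotin-clickable affinity probe, with or without competitor. Probe-bound proteins pulled down on streptavidin/avidin agarose after click reaction. Beads washed with 0.1% SDS and PBS, boiled 15 min in SDS loading buffer. Hsp70, Hsc70 and Mortalin detected by Western blot.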

BV-173 [12] = assay: Inhibition of Hsp70/Bag3 protein protein interaction in human BV-173 cell lysate at 1 to 5 uM by co-IP/Western blot analysis; assay type: subcellular; details: dose 1-5 µM; outline: as §5
Homo sapiens = species: Homo sapiens; assay: Inhibition of BimBH3-stimulated human HSP70 ATPase activity
BV-173 [13] = assay: Inhibition of Hsp70/Bim protein protein interaction in human BV-173 cells assessed as decrease in Akt expression at 3 uM by Western blot analysis; assay type: cell-based; outline: as §2
BV-173 [14] = assay: Induction of apoptosis in human BV-173 cells transfected with Bim shRNA at 3 uM by AnnexinV staining method; assay type: functional, cell-based; outline: as §4
[15] = biological target: Heat shock cognate 71 kDa protein (Homo sapiens) (UniProt P11142); assay: Competitive binding affinity to Hsc70 in human BV-173 cell lysate up to 10 uM by pull-down/Western blot analysis; assay type: subcellular; details: dose microM <=10; outline: as §6
KCL-22 [16] = assay: Inhibition of Hsp70/Bim protein protein interaction in human KCL-22 cells assessed as decrease in Akt phosphorylation at 3 uM by Western blot analysis; assay type: cell-based; outline: as §2
HEK293 = assay: Induction of apoptosis in human HEK293 cells by AnnexinV-FITC/PI staining based flow cytometric analysis; assay type: cell-based; outline: as §3
[17] = biological target: Stress-70 protein, mitochondrial (Homo sapiens) (UniProt P38646); assay: Competitive binding affinity to Mortalin in human BV-173 cell lysate up to 10 uM by pull-down/Western blot analysis; assay type: subcellular; details: dose microM <=10; outline: as §6
KCL-22 [18] = assay: Inhibition of Hsp70/Bim protein protein interaction in human KCL-22 cells assessed as decrease in Raf-1 phosphorylation at 3 uM by Western blot analysis; assay type: cell-based; outline: as §2
BV-173 [19] = assay: Induction of apoptosis in human BV-173 cells transfected with Hsp70 shRNA assessed as cleaved PARP at 3 uM by Western blot analysis; assay type: functional, cell-based
Outline: (§7)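 Stable non-silencing, Hsp70 or Bim shRNA BV173 clones treated at 3 µM. Lysed in RIPA with protease/phosphatase inhibitors, 150–250 µg protein resolved by SDS-PAGE, and PARP cleavage detected by immunoblot. n = 3 independent samples.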

BV-173 [20] = assay: Induction of apoptosis in human BV-173 cells transfected with Bim shRNA assessed as cleaved PARP at 3 uM by Western blot analysis; assay type: functional, cell-based; outline: as §7
BV-173 [21] = assay: Inhibition of Hsp70/Bim protein protein interaction in human BV-173 cells assessed as decrease in Raf-1 expression at 3 uM by Western blot analysis; assay type: cell-based; outline: as §2
BV-173 [22] = assay: Induction of apoptosis in human BV-173 cells by AnnexinV-FITC/PI staining based flow cytometric analysis; assay type: functional, cell-based; outline: as §3

Chain of Apoptosis regulator Bcl-2 (P10415 whole entry): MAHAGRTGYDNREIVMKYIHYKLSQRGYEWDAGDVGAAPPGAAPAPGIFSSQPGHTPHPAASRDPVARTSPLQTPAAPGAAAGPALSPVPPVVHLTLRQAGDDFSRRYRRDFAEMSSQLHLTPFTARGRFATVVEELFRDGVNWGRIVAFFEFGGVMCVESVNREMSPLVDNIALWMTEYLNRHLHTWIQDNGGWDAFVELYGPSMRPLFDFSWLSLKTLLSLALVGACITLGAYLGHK
Chain of Stress-70 protein, mitochondrial (Homo sapiens) (P38646 whole entry): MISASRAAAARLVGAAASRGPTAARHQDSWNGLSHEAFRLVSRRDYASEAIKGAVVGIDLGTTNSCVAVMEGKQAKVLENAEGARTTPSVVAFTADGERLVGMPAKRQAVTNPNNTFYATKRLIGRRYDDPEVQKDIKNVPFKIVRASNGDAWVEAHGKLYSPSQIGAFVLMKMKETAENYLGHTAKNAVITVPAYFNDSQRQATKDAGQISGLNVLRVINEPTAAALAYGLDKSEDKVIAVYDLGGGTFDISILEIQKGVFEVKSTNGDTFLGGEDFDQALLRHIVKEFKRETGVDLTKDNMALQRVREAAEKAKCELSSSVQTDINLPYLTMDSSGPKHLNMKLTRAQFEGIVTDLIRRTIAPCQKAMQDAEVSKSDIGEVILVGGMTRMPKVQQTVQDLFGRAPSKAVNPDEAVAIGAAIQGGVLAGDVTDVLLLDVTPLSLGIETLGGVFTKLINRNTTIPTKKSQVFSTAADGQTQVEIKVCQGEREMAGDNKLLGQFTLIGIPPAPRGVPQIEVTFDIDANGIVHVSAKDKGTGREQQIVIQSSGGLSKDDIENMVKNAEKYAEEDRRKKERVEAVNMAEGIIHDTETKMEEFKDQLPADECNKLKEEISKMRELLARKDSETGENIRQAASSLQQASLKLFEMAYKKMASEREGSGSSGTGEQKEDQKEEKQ
Chain of Heat shock cognate 71 kDa protein (Homo sapiens) (P11142 2-646 limits assumed): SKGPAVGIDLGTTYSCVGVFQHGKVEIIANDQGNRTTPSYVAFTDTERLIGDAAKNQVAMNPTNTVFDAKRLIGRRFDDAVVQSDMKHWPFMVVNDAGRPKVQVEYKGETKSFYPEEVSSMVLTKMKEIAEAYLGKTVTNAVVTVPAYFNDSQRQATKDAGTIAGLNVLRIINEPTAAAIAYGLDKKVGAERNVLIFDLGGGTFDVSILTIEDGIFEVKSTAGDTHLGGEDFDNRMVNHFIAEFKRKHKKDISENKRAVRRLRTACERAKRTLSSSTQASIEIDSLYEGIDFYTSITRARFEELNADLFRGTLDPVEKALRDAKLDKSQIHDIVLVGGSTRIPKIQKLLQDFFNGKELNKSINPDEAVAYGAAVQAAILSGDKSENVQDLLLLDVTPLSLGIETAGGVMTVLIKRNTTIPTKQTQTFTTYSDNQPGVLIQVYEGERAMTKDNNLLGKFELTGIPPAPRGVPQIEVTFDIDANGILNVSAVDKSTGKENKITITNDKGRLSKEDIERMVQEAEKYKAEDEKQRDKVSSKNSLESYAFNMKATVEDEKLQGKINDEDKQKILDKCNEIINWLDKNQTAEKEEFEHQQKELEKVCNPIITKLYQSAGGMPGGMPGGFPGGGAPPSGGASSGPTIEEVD

With CC(C)c1ccc(Sc2ccc3c4c(cccc24)C(=O)C(C#N)=C3C#N)cc1 the pIC50 [1] was 5.36 and the pIC50 [2] was 5.55.
In the case of N#CC1=C(C#N)c2ccc(Sc3ccc(Br)cc3)c3cccc(c23)C1=O, the pIC50 [1] was 5.60 and the pIC50 [2] was 6.15.
For N#CC1=C(NCC2CCCCC2)c2ccc(SC3CCCCC3)c3cccc(c23)C1=O, the pIC50 [1] was 5.08 and the pIC50 [2] was 5.32.
With N#CC1=C(C#N)c2ccc(SC3CCCCC3)c3cccc(c23)C1=O the pIC50 [1] was 5.77 and the pIC50 [2] was 5.07.
In the case of COc1ccc(Sc2ccc3c4c(cccc24)C(=O)C(C#N)=C3C#N)cc1, the pIC50 [1] was 5.35 and the pIC50 [2] was 5.21.
For N#CC1=C(NCCN2CCOCC2)c2ccc(SC3CCCCC3)c3cccc(c23)C1=O, the inhibition (KCL-22 [3]) was “Active”, the pEC50 (KCL-22 [4]) was 5.59 and the Activity (BV-173 [5]) was “Active”. The pEC50 (BaF3) was under 4.82, the pIC50 [1] was 6.35 and the inhibition (BV-173 [6]) was “Active”. For the same molecule, the pKd [7] was 6.02, the inhibition (BV-173 [8]) was “Active” and the inhibition (BV-173 [9]) was “Active”. The inhibition (KCL-22 [10]) was “Active”, the Activity (BV-173 [11]) was “Dose-Dependent Effect” and the inhibition (BV-173 [12]) was “inactive”. For the same molecule, the inhibition (Homo sapiens) was “Active”, the inhibition (BV-173 [13]) was “Active” and the Activity (BV-173 [14]) was “Active”. The Activity [15] was “Active”, the inhibition (KCL-22 [16]) was “Active” and the pEC50 (HEK293) was under 4.82. For the same molecule, the Activity [17] was “Active”, the inhibition (KCL-22 [18]) was “Active” and the Activity (BV-173 [19]) was “Active”. The Activity (BV-173 [20]) was “Active”, the inhibition (BV-173 [21]) was “Active” and the pIC50 [2] was 4.73. The pEC50 (BV-173 [22]) was 5.85.
With N#CC1=C(NCc2ccccc2)c2ccc(SC3CCCCC3)c3cccc(c23)C1=O the pIC50 [1] was 4.98 and the pIC50 [2] was 5.28.
With N#CC1=C(C#N)c2ccc(SC3CCCC3)c3cccc(c23)C1=O the pIC50 [1] was 5.49 and the pIC50 [2] was 5.08.
In the case of N#CC1=C(C#N)c2ccc(Sc3ccccc3)c3cccc(c23)C1=O, the pIC50 [1] was 5.11 and the pIC50 [2] was 5.74.
In the case of CCCCNC1=C(C#N)C(=O)c2cccc3c(SC4CCCCC4)ccc1c23, the pIC50 [1] was 4.88 and the pIC50 [2] was 4.80.
In the case of CC1(C)CCC(CN2CCN(c3ccc(C(=O)NS(=O)(=O)c4ccc(NCC5CCOCC5)c([N+](=O)[O-])c4)c(Oc4cnc5[nH]ccc5c4)c3)CC2)=C(c2ccc(Cl)cc2)C1 [VENETOCLAX], the pIC50 [1] was under 4.70.
Molecule N#CC1=C(NCCC(N)=O)c2ccc(SC3CCCCC3)c3cccc(c23)C1=O has a pIC50 [1] of 6.00 and a pIC50 [2] of 4.87.
With N#CC1=C(C#N)c2ccc(NCc3ccccc3)c3cccc(c23)C1=O the pIC50 [1] was 4.73 and the pIC50 [2] was 4.83.
Molecule N#CC1=C(C#N)c2ccc(NC3CCCCC3)c3cccc(c23)C1=O has a pIC50 [1] of under 4.70 and a pIC50 [2] of under 4.70.
In the case of N#CC1=C(C#N)c2ccc(N3CCSCC3)c3cccc(c23)C1=O, the pIC50 [1] was under 4.70 and the pIC50 [2] was 6.10.
With N#CC1=C(NCCO)c2ccc(SC3CCCCC3)c3cccc(c23)C1=O the pIC50 [1] was 6.09 and the pIC50 [2] was 5.02.
Molecule N#CC1=C(C#N)c2ccc(NCCO)c3cccc(c23)C1=O has a pIC50 [1] of 4.82 and a pIC50 [2] of under 4.70.
